Experimental data from different studies.
Target: Mitogen-activated protein kinase kinase kinase kinase 3 (MAP4K3, Homo sapiens, UniProt Q8IVH8)
Sequence (Q8IVH8 1-894, as in one of the studies): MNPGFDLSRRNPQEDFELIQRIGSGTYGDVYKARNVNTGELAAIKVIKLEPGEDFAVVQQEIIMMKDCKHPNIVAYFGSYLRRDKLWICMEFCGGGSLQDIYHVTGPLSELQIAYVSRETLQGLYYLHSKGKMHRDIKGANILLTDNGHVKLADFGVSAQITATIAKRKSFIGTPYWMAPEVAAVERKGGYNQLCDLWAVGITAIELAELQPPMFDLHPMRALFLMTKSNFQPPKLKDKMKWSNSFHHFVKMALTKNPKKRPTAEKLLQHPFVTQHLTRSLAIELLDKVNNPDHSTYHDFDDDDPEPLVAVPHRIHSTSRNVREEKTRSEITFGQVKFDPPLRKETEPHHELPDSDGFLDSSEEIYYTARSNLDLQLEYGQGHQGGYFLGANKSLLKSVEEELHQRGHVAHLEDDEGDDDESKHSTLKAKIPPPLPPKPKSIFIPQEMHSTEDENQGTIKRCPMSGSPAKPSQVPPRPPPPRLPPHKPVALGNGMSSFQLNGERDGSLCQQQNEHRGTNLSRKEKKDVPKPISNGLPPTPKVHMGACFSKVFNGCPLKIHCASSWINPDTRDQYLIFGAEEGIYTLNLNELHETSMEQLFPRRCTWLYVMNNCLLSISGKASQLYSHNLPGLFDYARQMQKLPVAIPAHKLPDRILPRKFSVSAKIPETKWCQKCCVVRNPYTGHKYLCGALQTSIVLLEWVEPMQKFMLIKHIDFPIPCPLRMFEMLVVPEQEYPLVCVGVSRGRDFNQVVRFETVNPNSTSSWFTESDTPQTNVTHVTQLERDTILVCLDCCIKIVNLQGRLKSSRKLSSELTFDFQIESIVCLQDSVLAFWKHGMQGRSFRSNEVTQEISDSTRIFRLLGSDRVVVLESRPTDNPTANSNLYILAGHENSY

Compound | effect on | method | tested at | remaining binding
c1cnn2ncc(-c3ccnc(N4CCC45COC5)n3)c2c1 | binding |  | 1 µM | 88%
Nc1c(C(=O)NCc2ccc(C(=O)NCCCC3CCCCC3)cc2)cnn1-c1ccccc1 | cell-free assay | competition with immobilised ligand | 0.1 µM | 100%
O=C(c1ccc(Nc2ncc(Cl)c(-c3ccc(Cl)s3)n2)cc1)N1CCC(N2CCCC2)CC1 | binding | competition with immobilised ligand | 1 µM | 50%
O=C(Nc1cccnn1)N1CCC(=Cc2cccc(Oc3ccc(C(F)(F)F)cn3)c2)CC1 | cell-free assay | competition with immobilised ligand | 1 µM | 100%
CNC(=O)[C@@H]1CC[C@@H](n2c(-c3ccc4cnccc4c3)nc3ccc(C(=O)NCc4cccc(C(N)=O)c4)cc32)C1 | binding | competition with immobilised ligand | 1 µM | 100%
C[C@H]1CCN(c2nccc(-c3cnn4ncccc34)n2)C1 | binding |  | 1 µM | 100%
c1cncc(-c2cccc(Nc3nccc(NC4CCCCC4)n3)c2)c1 | binding | competition with immobilised ligand | 10 µM | 83%
CN(C)c1ncc(F)c(-c2cnn3ncccc23)n1 | binding |  | 1 µM | 100%
FC(F)(F)Oc1cccc(-c2cnc3ccc(-c4ccncc4)nn23)c1 | cell-free assay | competition with immobilised ligand | 5 µM | 86%
CC(C)(O)c1cncc(-c2nc3ccc(F)cc3n2C2CC2)c1 | cell-free assay | competition with immobilised ligand | 1 µM | 100%
N[C@@H]1CCN(c2nccc(-c3cnn4ncccc34)n2)C1 | binding |  | 1 µM | 76%
COc1cnc(Nc2cccc(S(N)(=O)=O)c2)nc1N1CCN(c2ccccc2)C(=O)C1 | binding | competition with immobilised ligand | 1 µM | 95%
O=C(O)c1cc(-c2ccc(C3CCNCC3)cc2)c2ccc(-c3ccc(C(F)(F)F)cc3)cc2c1 | cell-free assay | competition with immobilised ligand | 1 µM | 100%
O=C(c1ccc(Nc2nccc(-c3cc4ccccc4s3)n2)cc1)N1CCC(N2CCCC2)CC1 | binding | competition with immobilised ligand | 1 µM | 93%
CCS(=O)(=O)c1cc2cc(C[C@@](O)(CC(C)(C)c3ccc(F)cc3C(N)=O)C(F)(F)F)[nH]c2cn1 | cell-free assay | competition with immobilised ligand | 1 µM | 82%
O=C(NCCCN1CCOCC1)c1ccc(Nc2nccc(-c3cc4ccccc4s3)n2)cc1 | binding | competition with immobilised ligand | 1 µM | 65%
F[C@@H]1CCN(c2nccc(-c3cnn4ncccc34)n2)C1 | binding |  | 1 µM | 100%
O=C(NCC1CCOCC1)c1n[nH]cc1NC(=O)c1c(F)cccc1F | binding | competition with immobilised ligand | 1 µM | 82%
CN(c1nccc(-c2cnn3ncccc23)n1)C1CC1 | binding |  | 1 µM | 100%
O=C(Nc1cccnn1)N1CC(C/C=C/c2cncc(Oc3ccc(C(F)(F)F)cn3)n2)C1 | cell-free assay | competition with immobilised ligand | 1 µM | 100%
